Measurements published in the EternaBench riboswitch data.

Tested on: MS2 coat protein
Test: apparent Kd, MS2 coat protein; higher = weaker binding; RNA-MaP array; FMN 200 µM where present
In short: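 Designs were transcribed by stalled E. coli RNA polymerase on Illumina sequencing-chip clusters. They were titrated with SNAP-549-labelled MS2 coat protein from 0.7 or 1.5 nM, doubling to 3 µM, in 100 mM Tris-HCl pH 7.5, 80 mM KCl, 4 mM MgCl2, BSA, DTT, yeast tRNA and Tween-20, without and then with constant ligand. The apparent Kd is the median of filtered per-cluster fits after normalisation of green signal to red-channel RNA signal and control-cluster median Fmax.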

[1] = designed as: OFF switch for flavin mononucleotide, no ligand
[2] = ligand present: flavin mononucleotide, designed as: OFF switch for flavin mononucleotide
[3] = designed as: ON switch for flavin mononucleotide, no ligand
[4] = ligand present: flavin mononucleotide, designed as: ON switch for flavin mononucleotide

Row | Sequence | apparent Kd [1] [nM] | apparent Kd [2] [nM] | apparent Kd [3] [nM] | apparent Kd [4] [nM]
1 | CCUCCUGCAAAGGAUAUCGCGCGGUGACGCUGUCGAGAAGGUUGUACAUGAGGAUCACCCAUGUGGUAUAAGAU | 202 | 472 |  | 
2 | UGCAGACGAGGAUAUAGAUUUAAGUACAUGAGGAUCACCCAUGUGCAUAUGUAUUUAGAUUUAGAAGGCGUCUGCA | 482 | 469 |  | 
3 | UUAUGGAUUACAGGAUAUGUUAGUUUUAAGUGUAUUGGUUAUUACUUAAUUACAGAAGGGUAUUACAUGAGGAUCACCCAUGUA |  |  | 16.4 | 11.8
4 | GAGGACUGUAAAUAAGUAGAAAUACAUGAGGAUCACCCAUGUAAGGAUAUCGUCAGGAAUACUGACGAGAAGGUACAUCAGUCC | 14.5 | 18.1 |  | 
5 | GUCUCGUGAGGAUAUGACGCUACUUUUUUGUUUUAGUAGAGUCAGAAGGCACAUGAGGAUCACCCAUGUGAUUC | 78.6 | 48.7 |  | 
6 | UAGGUGUGAGGAUAUGGUAAAGAUAAGAUGAUGAAAGAACUCCAGAAGGCACAUGAGGAUCACCCAUGUAGAUG | 28 | 70.8 |  | 
7 | CAGGUAGACUGAGGAUAUACACUAAACAGCUAGUCUAUCUAGCUGGUCACAUGAGGAUCACCCAUGUAGAAGGCAGUCUGCCUG | 17.8 | 35.9 |  | 
8 | AGAAUGGGCGAGAAGGGAGUACAUGAGGAUCACCCAUGUGGUUCAUGGUGCUCAGGAUAUCGAUAGACCAGGGAGCGUCUCUGA | 30 | 148 |  | 
9 | AGCUAGUCAGGAUAUACGAGAACGAACGAAGCAGUGAAGGGACAUGAGGAUCACCCAUGUAGAAGGGACUAGCA | 36 | 82.6 |  | 
10 | GUAGCAUACCGAGGAUAUUCAGAUAAUAAAUAAACAUGAGGAUCACCCAUGUGGCGAAAGCCUAGGGAGAAGGCGGAAUGCUAC |  |  | 77 | 20.6
11 | ACUCUGCGAGGAUAUACAUGAGGAUCACCCAUGUGCGAGUUACUUGUGAGGUCGGUUGGUAGAAGGCGCGGAGA | 99.4 | 134 |  | 
12 | UGGUGAAAUGUAGGAUAUGGAAAUAAAUUUUAACCAGAAGGACAUGAGGAUCACCCAUGUGAUAGAGAAUUAAUAAUAGCUCCU | 26.9 | 31.3 |  | 
13 | UAUAACCGAGGAUAUACAUGAGGAUCACCCAUGUAAUGUAGUAUAAUGUAUGUAAAAUGUAGAAGGUGGGAUGU | 54.4 | 47 |  | 
14 | GGGUGGCGUAGAGGAUAUGUGUUACAUGAGGAUCACCCAUGUGCAUAUGAUGUUCGUGUGUGUGUAUAGAAGGCUACGUCGCUA |  |  | 14.4 | 17.7
15 | GAUCCACAUGAGGAUCACCCAUGUCAGGAUAUGAUACUAUGUACUUCGGUACAUAGUAUCAGAAGGGACAGAUC | 168 | 108 |  | 
16 | AGUUAAUAUCGAGGAUAUCCUCAUAUACAUGAGGAUCACCCAUGUAAACAUGGAGAAGGCGAUAUUAACAGCAUGUUACAUGCA |  |  | 377 | 21.9
17 | UGUGCCUCGAGAGGAUAUAUACAUGAGGAUCACCCAUGUAACGAGGUGGAAACACCUCGAAAUGUAUAGAAGGCUCGAGGCACA | 27.7 | 49.6 |  | 
18 | CUAAAUCAUGUAGGAUAUGCAUGGCGAAGCUACGCAGAAGGACAUGAGGAUCACCCAUGUCUGUCCGACUGCGUACAGUCGGAC | 21.6 | 114 |  | 
19 | GCGAAGAACGAGAAGGCCACAACAUGAGGAUCACCCAUGUCGUGGAGUAUUGGAGGAUAUCGUUAGGCGUCUCAUGAGGACAUA | 5.92 | 5.66 |  | 
20 | CAUACACAUGAGGAUCACCCAUGUGAGGAUAUGCGUACGUUGUCCGUAGGCGACGUGCGCAGAAGGCGCUUGGU | 57.1 | 68.6 |  | 
21 | AACAGUCUAGAGGAUAUGCUGGAUUAAAAUCUGGCAGAAGGCUGGACAUGAGGAUCACCCAUGUAAAUACUACC | 33.6 | 162 |  | 

Row | Sequence | apparent Kd [1] [nM] | apparent Kd [2] [nM] | apparent Kd [3] [nM] | apparent Kd [4] [nM]
22 | GAGCGAAAGCUCAAUGUCGAUAGCAGAAGGACAUGAAAACAUGAAAUAACAUGAGGAUCACCCAUGUAGGAUAUGCUAUCGACU | 17.9 | 279 |  | 
23 | GUGUUGUCAGGAUAUCUUACAUAACUAUCGUUGUUACCAUUGGAGAAGGGACAUGAGGAUCACCCAUGUUAUCC | 22.3 | 23.7 |  | 
24 | UAGGACUUCGUAGGAUAUGUAUUUGAUUUCUACAUGAGGAUCACCCAUGUUUGCAUUUUUUUUUGACAGAAGGACGUGGUCCUA |  |  | 16.8 | 13.2
25 | GAGCGAGGGACAGGAUAUGCGGCGAAACUCUCCGCAGAAGGGUCGACAUGAGGAUCACCCAUGUCCUUACGCUCCAAGUAGAGG |  |  | 132 | 397
26 | CCUGUGUGAGGAUAUGGUGUUGGAAAAAAGGAAUAGCUCCUCCAGAAGGCACAUGAGGAUCACCCAUGUCGUGG | 21.4 | 53.2 |  | 
27 | AUUAUACAUGAGGAUCACCCAUGUAAUUAAUUAAUUAAGAUCUAGGAUAUCAGCUCGAUUAGAGCUGAGAAGGAGAUCACAUGU |  |  | 29.9 | 18.7
28 | CUCACGUUAGUAGGAUAUCCGACAUGAGGAUCACCCAUGUCACUACGCCUCAAGGGAAGGCGUAAGGAGAAGGGCUGAUAAAUA |  |  | 254 | 156
29 | AGUUAAUAUCGAGGAUAUGUCUAGACACAUGAGGAUCACCCAUGUAUGUGUAUAGAAGGCGAUAUUAACAGCAUGUUACAUGCA |  |  | 40.2 | 16.7
30 | GUCGGAAACGACAAGUAGCAAUCGGAGGAUAUUCAUUAAAACAUGAGGAUCACCCAUGUAAAUUGGGAGAAGGCCGAUUGCUAC |  |  | 17.8 | 5.31
31 | GAAAACUGAGGAUAUACAUGAGGAUCACCCAUGUAGGUACGGCUUCUACAUUCGUCAUGUAGAAGGCAGUAUAA | 18.1 | 15.7 |  | 
32 | GCCAUCGUAUGAGGAUAUGGCGCCGAAACGGUGCCAGAAGGCAUGUCAAUAGACAUGAGGAUCACCCAUGUGUUAUCGAUGGCA |  |  | 134 | 11.9
33 | CUGAGGUCAGGAUAUGCAUGGCGGGACUUGCGUCGUGGCGUGCAGAAGGGACAUGAGGAUCACCCAUGUGGAGG | 147 | 206 |  | 
34 | ACAAAUUAGUGAGGAUAUGCUAAAUUUAUAACAGCAGAAGGCACAAACCUCAAGACAUGAGGAUCACCCAUGUGGAAUAUAGAU | 68 | 139 |  | 
35 | GUUGGUUAUGUAGGAUAUGCGAGGCGAGCCUAAGCAGAAGGACAUGAGGAUCACCCAUGUAUUGCGGUCUGCGUUCAGAUCGCU | 36.2 | 156 |  | 
36 | CCUCUACAUGAGGAUCACCCAUGUGAGGAUAUGUGAGGCGCGCUCGAUGAGCGCACCGAUAGAAGGCAUGUGGU | 25.8 | 70.5 |  | 
37 | CCCUCACAUGAGGAUCACCCAUGUCAGGAUAUUCGAGGCGCAAAUGCGCCAAAUGCAGGAAGAAGGGACGUGCC | 15.4 | 25.7 |  | 
38 | AUCAUGUAAGGAUAUCUUAUAUGGAUCGAAAGAUCAAGUUAAGAGAAGGUACAUGAGGAUCACCCAUGUAUAAC | 21.2 | 27.2 |  | 
39 | AUGGUGACGUAGAAGGGUGACAUGAGGAUCACCCAUGUGCCGAUAUAUCUCGAGAUAUGUCGGCCACAGGAUAUACGUGCCAUC |  |  | 150 | 158
40 | UUAGUUUUGCAAGGAUAUGUUUAUUUAUAGUUGCCUCUUACAUGAGGAUCACCCAUGUUUUACUUACAGAAGGUGCAAUGAUUU | 165 | 416 |  | 
41 | UUACAUACAAAGGUACAUGAGGAUCACCCAUGUUUGUUGGGAAGAAGGGUAACAAUACUACACAUACAGGAUAUUUCACAAAUA |  |  | 48 | 31.3
42 | GGAUCGAAAGUGAGGAUAUGCUGGUCCUUGGAUCAGCAGAAGGCACAUGAGGAUCACCCAUGUGAUUUCGAUCC | 16.6 | 25 |  | 
